Experimental data published in ChEMBL document CHEMBL1128448, “Synthesis and antifungal activity of new azole derivatives containing an N-acylmorpholine ring” (1995).
Values after ≈ are worked out from the molar mass of the structure shown.

Legend:
Type in all cases: functional
Candida albicans [1] = assay: In vivo evaluation of minimum inhibitory concentration against Candida albicans 406
How it was run: (§1)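 Broth macrodilution MIC following NCCLS M27-P, in RPMI-1640 buffered with 0.165 M MOPS. Fluconazole was dissolved in water and other drugs in DMSO. C. parapsilosis ATCC 22019 served as the reference strain in every run. MIC was the lowest concentration giving turbidity at or below the 80% inhibition standard.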

Candida albicans [2] = assay: In vivo evaluation of minimum inhibitory concentration against Candida albicans 60; how it was run: as §1
Candida albicans [3] = assay: Evaluation of In vitro antifungal activity against Candida albicans 406 by broth macro dilution method
How it was run: (§2)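 Yeast MIC and MFC by broth macrodilution per NCCLS M27-P in RPMI-1640 buffered with 0.165 M MOPS. Fluconazole in sterile water, other drugs in DMSO. C. parapsilosis ATCC 22019 is the reference strain in each run. MIC is the lowest concentration with turbidity ≤ the 80% inhibition standard. For MFC, 0.04 mL from clear tubes is plated on Sabouraud agar; MFC is the lowest concentration giving ≤1 colony.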

Candida tropicalis [4] = assay: Evaluation of In vitro antifungal activity against Candida tropicalis 2.11 by broth macro dilution method; how it was run: as §2
Candida tropicalis [5] = assay: In vivo Evaluation of minimum inhibitory concentration against Candida tropicalis 2.11
How it was run: (§3)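 Stocks are 800 μg/mL in 50% ethanol. Each plate gets 10 μL of inoculum at 10^5 cfu/mL. Incubation at 25 °C, 48 h for yeasts and 120 h for dermatophytes and molds. Organisms are ATCC strains or clinical isolates.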

Kluyveromyces marxianus [6] = assay: In vivo Evaluation of minimum inhibitory concentration against Candida pseudotropicalis 13; settings: Kluyveromyces marxianus; read-out: MIC; how it was run: as §3
Rattus norvegicus [7] = assay: In vivo evaluation of antifungal activity against vaginal candidosis in rat at dose 0.1 mg/kg on 10th day
How it was run: (§4)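 Groups of 10 female Wistar rats given estradiol 25 mg/kg sc on day -5, then vaginally inoculated with C. albicans on day 0. Infection is confirmed by culture of day-3 swabs. Compound is dosed orally once daily on days 3–5; controls get vehicle. Cure is scored by culture of vaginal swabs taken on days 10 and 15.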

Rattus norvegicus [8] = assay: In vivo evaluation of antifungal activity against vaginal candidosis in rat at dose 0.1 mg/kg on 15th day; how it was run: as §4
Rattus norvegicus [9] = assay: In vivo evaluation of antifungal activity against vaginal candidosis in rat at dose 0.25 mg/kg on 10th day
How it was run: (§5)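 Groups of 10 female Wistar rats given estradiol 25 mg/kg sc on day -5, infected intravaginally with C. albicans by sterile swab on day 0; infection confirmed on day 3 by swab culture (TSB, then Sabouraud agar). Oral dosing once daily on days 3, 4, 5; vehicle controls. Vaginal swabs cultured on days 10 and 15; read-out % cured (culture-negative).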

Rhodotorula mucilaginosa [10] = assay: In vivo Evaluation of minimum inhibitory concentration against Rhodotorula rubra 16; settings: in the assay text read “In vitro” for “In vivo”; how it was run: as §3
Nakaseomyces glabratus [11] = assay: In vivo Evaluation of minimum inhibitory concentration against Torulopsis glabrata 78; settings: in the assay text read “In vitro” for “In vivo”; how it was run: as §3
Candida albicans [12] = assay: […] Evaluation of minimum inhibitory concentration against Candida albicans 406; how it was run: as §3
Candida albicans [13] = assay: […] Evaluation of minimum inhibitory concentration against Candida albicans 60; how it was run: as §3
Candida tropicalis [14] = assay: In vitro evaluation of minimum inhibitory concentration against Candida tropicalis 2.11; settings: Candida tropicalis; read-out: MIC; how it was run: as §3
Mus sp. [15] = assay: In vivo evaluation of % survival rate after peroral administration on 3rd day at dose 2.5 mg/kg; settings: Mus sp., po
Mus musculus [16] = assay: In vivo evaluation of % survival rate after peroral administration on 3rd day at dose 20 mg/kg; settings: route oral
Mus musculus [17] = assay: In vivo evaluation of % survival rate after peroral administration on 3rd day at dose 5 mg/kg; settings: route oral
Mus musculus [18] = assay: In vivo evaluation of % survival rate after peroral administration on 5th day at dose 10 mg/kg; settings: route oral
Mus sp. [19] = assay: In vivo evaluation of % survival rate after peroral administration on 5th day at dose 2.5 mg/kg; settings: Mus sp., po
Mus musculus [20] = assay: In vivo evaluation of % survival rate after peroral administration on 5th day at dose 20 mg/kg; settings: route oral
Mus musculus [21] = assay: In vivo evaluation of % survival rate after peroral administration on 5th day at dose 5 mg/kg; settings: route oral
Mus musculus [22] = assay: In vivo evaluation of % survival rate after peroral administration on 7th day at dose 10 mg/kg; settings: route oral
Mus sp. [23] = assay: In vivo evaluation of % survival rate after peroral administration on 7th day at dose 2.5 mg/kg; settings: Mus sp., po
Mus musculus [24] = assay: In vivo evaluation of % survival rate after peroral administration on 7th day at dose 20 mg/kg; settings: route oral
Mus musculus [25] = assay: In vivo evaluation of % survival rate after peroral administration on 9th day at dose 10 mg/kg; settings: route oral
Mus sp. [26] = assay: In vivo evaluation of % survival rate after peroral administration on 9th day at dose 2.5 mg/kg; settings: Mus sp., po
Mus musculus [27] = assay: In vivo evaluation of % survival rate after peroral administration on 9th day at dose 20 mg/kg; settings: route oral
Mus musculus [28] = assay: In vivo evaluation of % survival rate after peroral administration on 9th day at dose 5 mg/kg; settings: route oral
Rattus norvegicus [29] = assay: In vivo evaluation of antifungal activity against vaginal candidosis in rat at dose 0.5 mg/kg on 10th day
How it was run: (§6)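 Female Wistar rats, 10 per group, received estradiol 25 mg/kg sc on day -5. On day 0 they were infected intravaginally with C. albicans by sterile swab. Infection was confirmed on day 3 by culturing the swab in TSB and then on Sabouraud agar. Oral dosing was once daily on days 3, 4 and 5; controls got vehicle only. Vaginal swabs taken on days 10 and 15 were cultured and read the next day.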

Rattus norvegicus [30] = assay: In vivo evaluation of antifungal activity against vaginal candidosis in rat at dose 0.5 mg/kg on 15th day; how it was run: as §6
Rattus norvegicus [31] = assay: In vivo evaluation of antifungal activity in against vaginal candidosis in rat at dose 0.25 mg/kg on 10th day; how it was run: as §5
Nakaseomyces glabratus [32] = assay: In vitro evaluation of minimum inhibitory concentration against Torulopsis glabrata 78; settings: Nakaseomyces glabratus; read-out: MIC; how it was run: as §3
Rhodotorula mucilaginosa [33] = assay: In vitro evaluation of minimum inhibitory concentration against Rhodotorula rubra 16; settings: Rhodotorula mucilaginosa; read-out: MIC; how it was run: as §3
Kluyveromyces marxianus [34] = assay: In vitro evaluation of minimum inhibitory concentration against Candida pseudotropicalis 13; settings: Kluyveromyces marxianus; read-out: MIC; how it was run: as §3
Mus musculus [35] = assay: In vivo evaluation of % survival rate after peroral administration on 3rd day at dose 10 mg/kg; settings: route oral
Mus musculus [36] = assay: In vivo evaluation of % survival rate after peroral administration on 7th day at dose 5 mg/kg; settings: route oral

In the case of C[C@H]1N(C(=O)c2ccc(C(F)(F)F)cc2)C[C@H](O)O[C@@]1(Cn1cncn1)c1ccc(F)cc1F (stereo in doubt; (-)-39a), the MIC (Candida albicans [1]) is reported as 1.25 mg/L (≈ 2.59 µM), the MIC (Candida albicans [2]) is reported as 2.5 mg/L (≈ 5.18 µM) and the MFC (Candida albicans [3]) is reported as > 64 mg/L. For the same molecule, the MIC (Candida albicans [3]) was 1 mg/L (≈ 2.07 µM), the MFC (Candida tropicalis [4]) was > 64 mg/L and the MIC (Candida tropicalis [4]) was 64 mg/L (≈ 133 µM). For the same molecule, the MIC (Candida tropicalis [5]) was 40 mg/L (≈ 82.9 µM), the MIC (Kluyveromyces marxianus [6]) was 20 mg/L (≈ 41.5 µM) and the Cure rate (Rattus norvegicus [7]) was 30%. For the same molecule, the Cure rate (Rattus norvegicus [8]) was 50%, the Cure rate (Rattus norvegicus [9]) was 95% and the MIC (Rhodotorula mucilaginosa [10]) was > 80 mg/L. The MIC (Nakaseomyces glabratus [11]) was > 80 mg/L.
In the case of OC(Cn1cncn1)(Cn1cncn1)c1ccc(F)cc1F [FLUCONAZOLE], the MIC (Candida albicans [12]) is reported as 2.5 mg/L (≈ 8.16 µM), the MIC (Candida albicans [13]) is reported as 2.5 mg/L (≈ 8.16 µM) and the MFC (Candida albicans [3]) is reported as > 64 mg/L. The MIC (Candida albicans [3]) was 0.25 mg/L (≈ 0.816 µM), the MFC (Candida tropicalis [4]) was > 64 mg/L and the MIC (Candida tropicalis [4]) was 1 mg/L (≈ 3.27 µM). The MIC (Candida tropicalis [14]) was 80 mg/L (≈ 261 µM), the survival at 2.5 mg/kg (Mus sp. [15]) was 100% and the survival at 20 mg/kg (Mus musculus [16]) was 100%. It also gave a survival at 5 mg/kg (Mus musculus [17]) of 100%, a survival at 10 mg/kg (Mus musculus [18]) of 100% and a survival at 2.5 mg/kg (Mus sp. [19]) of 100%. It also gave a survival at 20 mg/kg (Mus musculus [20]) of 100%, a survival at 5 mg/kg (Mus musculus [21]) of 100% and a survival at 10 mg/kg (Mus musculus [22]) of 80%. It also gave a survival at 2.5 mg/kg (Mus sp. [23]) of 95%, a survival at 20 mg/kg (Mus musculus [24]) of 98% and a survival at 10 mg/kg (Mus musculus [25]) of 60%. It also gave a survival at 2.5 mg/kg (Mus sp. [26]) of 70%, a survival at 20 mg/kg (Mus musculus [27]) of 75% and a survival at 5 mg/kg (Mus musculus [28]) of 40%. It also gave a Cure rate (Rattus norvegicus [29]) of 20%, a Cure rate (Rattus norvegicus [30]) of 20% and a Cure rate (Rattus norvegicus [31]) of 10%. The MIC (Nakaseomyces glabratus [32]) was > 80 mg/L, the MIC (Rhodotorula mucilaginosa [33]) was > 80 mg/L and the MIC (Kluyveromyces marxianus [34]) was 80 mg/L (≈ 261 µM). For the same molecule, the survival at 10 mg/kg (Mus musculus [35]) was 100% and the survival at 5 mg/kg (Mus musculus [36]) was 90%.
